Measurements: ChEMBL document CHEMBL1154919, “Synthesis and biological evaluation of 12-aminoacylphorboids” (J Nat Prod, 2010)
Calls of active or inactive are those of the source. The rule behind the calls is not given here.

Columns and labels:
[1] = target: Protein kinase C delta type (Homo sapiens) (UniProt Q05655); assay: Activation of PKCdelta assessed as [32P] incorporation after 10 mins by scintillation counting
[2] = target: Protein kinase C alpha type (Homo sapiens) (UniProt P17252); assay: Activation of PKCalpha assessed as [32P] incorporation after 10 mins by scintillation counting
[3] = tested on: Human immunodeficiency virus 1; assay: Activation of latent recombinant HIV1 LTR-GFP gene expression infected in human Jurkat LAT-GFP cells assessed as GFP positive cells at 10 uM after 6 hrs by flow cytometry; type: functional, organism-based
Outline: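 Jurkat-derived clone latently infected with recombinant virus carrying GFP under HIV-LTR promoter, exposed to compound for 6 h. Histograms shown are one of three independent experiments.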

[4] = tested on: Human immunodeficiency virus 1; assay: Activation of latent recombinant HIV1 LTR-GFP gene expression infected in human Jurkat LAT-GFP cells assessed as GFP level at 10 uM after 6 hrs by flow cytometry in presence of PKCinhibitor G06976 pretreated for 30 mins; type: functional, organism-based
Outline: (§1)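 Jurkat LAT-GFP cells (latent HIV-LTR-driven GFP clone) pretreated 30 min with PKC inhibitor (1 µM), then stimulated with compound at 10 µM for 6 h.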

[5] = tested on: Human immunodeficiency virus 1; assay: Activation of latent recombinant HIV1 LTR-GFP gene expression infected in human Jurkat LAT-GFP cells assessed as GFP level at 10 uM after 6 hrs by flow cytometry in presence of pan-PKC inhibitor G06983 pretreated for 30 mins; type: functional, organism-based; outline: as §1
[6] = target: Protein kinase C delta type (Homo sapiens) (UniProt Q05655); assay: Activation of PKCdelta in human Jurkat cells assessed as enzyme phosphorylation after 15 mins by Western blotting; type: cell-based
Outline: (§2)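 Jurkat LAT-GFP cells (10^6 cells/ml) exposed for 15 min to compound (increasing concentrations) or TPA 1 µM. Lysed in HEPES pH 8.0 buffer with 0.5% NP-40 and protease/phosphatase inhibitors. 30 µg protein run on 10% SDS-PAGE, blotted to nitrocellulose, probed with anti-phospho-PKCδ (Thr505) and anti-panPKC, ECL detection.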

[7] = target: T1, Prostaglandin G/H synthase 2 (Rattus norvegicus) (UniProt P35355); assay: Inhibition of COX2 in LPS-stimulated rat microglia assessed as PGE2 release after 24 hrs by enzyme immunoassay
T1 sequence (whole entry): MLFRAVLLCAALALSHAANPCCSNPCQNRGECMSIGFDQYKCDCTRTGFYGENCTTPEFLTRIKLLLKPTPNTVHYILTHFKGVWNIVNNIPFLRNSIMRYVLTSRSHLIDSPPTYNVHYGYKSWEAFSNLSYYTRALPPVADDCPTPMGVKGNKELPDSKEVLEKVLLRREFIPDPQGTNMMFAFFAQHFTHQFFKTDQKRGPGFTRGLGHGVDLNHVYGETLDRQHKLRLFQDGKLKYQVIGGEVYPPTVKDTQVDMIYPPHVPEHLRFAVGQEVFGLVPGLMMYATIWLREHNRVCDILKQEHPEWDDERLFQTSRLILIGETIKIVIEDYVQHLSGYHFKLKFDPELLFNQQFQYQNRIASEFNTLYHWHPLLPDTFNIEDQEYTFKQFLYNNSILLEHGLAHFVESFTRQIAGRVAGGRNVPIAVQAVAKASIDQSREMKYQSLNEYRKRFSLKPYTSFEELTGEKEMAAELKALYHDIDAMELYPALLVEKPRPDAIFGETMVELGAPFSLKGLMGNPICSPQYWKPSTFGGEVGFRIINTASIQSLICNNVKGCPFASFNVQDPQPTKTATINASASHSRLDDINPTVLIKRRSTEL

[8] = target: T1, Prostaglandin G/H synthase 2 (Rattus norvegicus); assay: Inhibition of COX2 in LPS-stimulated rat microglia after 24 hrs by immunoblotting
[9] = target: Protein kinase C delta type (Homo sapiens) (UniProt Q05655); assay: Activation of PKCdelta in human Jurkat cells assessed as enzyme phosphorylation at 1 uM after 15 mins by Western blotting; type: cell-based; outline: as §2
[10] = tested on: Human immunodeficiency virus 1; assay: Activation of latent recombinant HIV1 LTR-GFP gene expression infected in human Jurkat LAT-GFP cells assessed as GFP positive cells after 6 hrs by flow cytometry relative to control; type: functional, organism-based
Outline: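 Jurkat-derived clone latently carrying recombinant virus with GFP under the HIV-LTR promoter, stimulated with compound at the indicated concentrations for 6 h.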

Protein kinase C delta type (Homo sapiens), sequence (Q05655 whole entry, looked up): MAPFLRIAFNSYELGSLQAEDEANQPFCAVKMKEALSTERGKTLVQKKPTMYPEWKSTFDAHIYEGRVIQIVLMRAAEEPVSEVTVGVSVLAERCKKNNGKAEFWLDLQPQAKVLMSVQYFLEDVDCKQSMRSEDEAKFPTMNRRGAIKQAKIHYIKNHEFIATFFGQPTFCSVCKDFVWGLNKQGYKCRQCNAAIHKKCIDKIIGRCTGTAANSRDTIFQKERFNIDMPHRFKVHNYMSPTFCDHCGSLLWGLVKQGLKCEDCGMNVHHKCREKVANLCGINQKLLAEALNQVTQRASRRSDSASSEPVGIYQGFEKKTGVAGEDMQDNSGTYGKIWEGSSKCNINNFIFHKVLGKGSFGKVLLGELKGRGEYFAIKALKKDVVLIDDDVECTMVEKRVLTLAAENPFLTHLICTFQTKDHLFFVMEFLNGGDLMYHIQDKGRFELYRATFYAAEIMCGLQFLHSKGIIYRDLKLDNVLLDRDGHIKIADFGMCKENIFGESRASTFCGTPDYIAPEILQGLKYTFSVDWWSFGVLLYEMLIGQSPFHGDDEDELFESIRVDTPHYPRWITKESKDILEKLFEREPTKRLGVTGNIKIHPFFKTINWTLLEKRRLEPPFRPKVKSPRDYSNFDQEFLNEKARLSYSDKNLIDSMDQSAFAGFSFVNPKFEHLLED

**Q.** Which Activity [1] does the source give for `CC(=O)O[C@@]12[C@H](OC(=O)CN(C)C)[C@@H](C)[C@]3(O)[C@@H]4C=C(C)C(=O)[C@@H]4CC(CO)=C[C@H]3[C@@H]1C2(C)C` here?
**A.** inactive

**Q.** And the Activity [2]?
**A.** inactive

**Q.** What about the Activity [3] of the same molecule?
**A.** inactive

**Q.** What does the source list for `CC(=O)O[C@@]12[C@H](OC(=O)[C@H](C(C)C)N(C)C)[C@@H](C)[C@]3(O)[C@@H]4C=C(C)C(=O)[C@@H]4CC(CO)=C[C@H]3[C@@H]1C2(C)C`?
**A.** Activity [1]: Dose-dependent effect; Activity [2]: Dose-dependent effect; Activity [3]: Active; Activity [4]: Active; Activity [5]: Active; Activity [6]: Active

**Q.** `CN[C@H](C(=O)O[C@@H]1[C@@H](C)[C@]2(O)[C@@H]3C=C(C)C(=O)[C@@H]3CC(CO)=C[C@H]2[C@@H]2C(C)(C)[C@]12OC(C)=O)C(C)C` was tested. Which Activity [3] did it give?
**A.** inactive

**Q.** For `CC(=O)O[C@@]12[C@H](OC(=O)[C@H](N)C(C)C)[C@@H](C)[C@]3(O)[C@@H]4C=C(C)C(=O)[C@@H]4CC(CO)=C[C@H]3[C@@H]1C2(C)C`, which Activity [3] is on record?
**A.** inactive

**Q.** How did the Activity [7] turn out when `CC(=O)O[C@@]12[C@H](OC(=O)[C@@H](C(C)C)N(C)C)[C@@H](C)[C@]3(O)[C@@H]4C=C(C)C(=O)[C@@H]4CC(CO)=C[C@H]3[C@@H]1C2(C)C` was run?
**A.** inactive

**Q.** And the Activity [3]?
**A.** Active

**Q.** And the Activity [4]?
**A.** Active

**Q.** What about the Activity [5] of the same molecule?
**A.** Active

**Q.** What about the inhibition [8] of the same molecule?
**A.** Active

**Q.** With `CCCCCCCCCCCCCC(=O)O[C@@H]1[C@@H](C)[C@]2(O)[C@@H]3C=C(C)C(=O)[C@@]3(O)[C@H](O)C(CO)=C[C@H]2[C@@H]2C(C)(C)[C@]12OC(C)=O` as the molecule, how does the Activity [9] read?
**A.** Active

**Q.** How did the Activity [3] turn out when `CC(=O)O[C@@]12[C@H](OC(=O)[C@@H](N)C(C)C)[C@@H](C)[C@]3(O)[C@@H]4C=C(C)C(=O)[C@@H]4CC(CO)=C[C@H]3[C@@H]1C2(C)C` was run?
**A.** inactive

**Q.** Which Activity [10] does the source give for `CCCCCCCCCCCCCC(=O)O[C@@H]1[C@@H](C)[C@@]2(O)[C@@H](C=C(CO)C[C@]3(O)C(=O)C(C)=C[C@@H]23)[C@@H]2C(C)(C)[C@]12OC(C)=O` here?
**A.** Active
